Compound activity as filed in PubChem BioAssay.
RORA inh = inhibitors of human nuclear receptor RORA. AID 561. CHO-K1 Gal4-RORA LBD luciferase reporter, luminescence. actives 0.43% (n = 65,000). inhibition, % at 10 µM. P35398;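 active = inhibition above the mean of all tested compounds plus 3 SD, cut at about 52% in these data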;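 note: 0% = RORA-transfected cells with DMSO and 100% = mock-transfected cells lacking RORA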
Target sequence (P35398 whole entry, looked up, the tested form may be a part): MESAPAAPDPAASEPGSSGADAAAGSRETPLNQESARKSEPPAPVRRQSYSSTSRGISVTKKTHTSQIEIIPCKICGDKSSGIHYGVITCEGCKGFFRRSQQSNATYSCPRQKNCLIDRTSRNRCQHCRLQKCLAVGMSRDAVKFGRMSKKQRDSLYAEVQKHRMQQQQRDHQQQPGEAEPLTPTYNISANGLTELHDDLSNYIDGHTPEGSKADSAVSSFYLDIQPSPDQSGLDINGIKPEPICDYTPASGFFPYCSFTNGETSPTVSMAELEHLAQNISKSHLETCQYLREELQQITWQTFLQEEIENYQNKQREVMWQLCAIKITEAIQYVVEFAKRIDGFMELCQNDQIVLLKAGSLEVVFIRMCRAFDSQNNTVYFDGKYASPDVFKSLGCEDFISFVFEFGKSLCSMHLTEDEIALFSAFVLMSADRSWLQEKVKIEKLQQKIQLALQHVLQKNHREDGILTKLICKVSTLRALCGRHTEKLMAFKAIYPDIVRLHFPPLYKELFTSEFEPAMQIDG
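Test system – CHO-K1 Gal4-RORA LBD luciferase reporter cells · Schedule – 20 h at 37 °C · Signal – luminescence from basal luciferase reporter expression · Measure – percent inhibition of basal reporter luminescence, control-normalized · Control set – -RORA mock-transfected DMSO wells 100%, +RORA DMSO wells 0%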
Starred values were filed as active, the others as inactive. The sample as a whole holds a higher share of hits than the screen did.

SMILES	RORA inh
Cc1cc(NCCCn2ccnc2)n2c(nc3ccccc32)c1C#N	7
Cc1nc2oc(C(=O)c3ccccc3)c(N)c2c2c1COC(C)(C)C2	-18
COc1ccc(C(=O)CN2CCN(c3ccc(F)cc3)CC2)cc1OC	14
CCCCOC(=O)C1=C(C)Nc2nnnn2C1c1ccc(OC)c(OC)c1OC (stereo not given)	26
Cc1c(C(=O)NCc2cccnc2)sc2nc(-c3ccccc3)cn12	-54
C(=C\c1ccccc1)/CN1CCN(c2ncnc3c2oc2ccccc23)CC1	13
Cc1cccc(-c2noc(Cc3ccc(Cl)cc3)n2)c1	-12
CCCCC(=O)Nc1ccc(NC(=O)c2cccnc2)cn1	-6
COc1cccc2c1C(=O)c1c(O)c3c(c(O)c1C2=O)C[C@@](O)(C(C)=O)C[C@@H]3O[C@H]1C[C@H](N)[C@H](O)[C@H](C)O1	78*
CCOC(=O)c1[nH]c(C)c(C(=O)c2cc(F)ccc2F)c1C	8
Oc1c(CN2CCN(c3ccccn3)CC2)cc(Cl)c2cccnc12	60*
COC(=O)CSc1nnc2c3c4c(sc3nc(-n3nc(C)cc3C)n12)COC(C)(C)C4	24
CCCN1CCN(C(c2cc3cc(OCC)ccc3[nH]c2=O)c2nnnn2C2CCCCC2)CC1 (stereo not given)	-7
COc1ccc(-c2csc(N3CCOCC3)n2)cc1OC	-61
Cc1cc(-c2nnco2)c(C)n1-c1ccccc1	-13
O=C1/C(=C/Nc2ccc3c(c2)OCO3)CCc2ccccc21	72*
Cc1ccc(-c2cnc(NC(=O)CCC(=O)N3CCCCC3)n2C)cc1	77*
CCOC(=O)c1cc2occc2n1CC(=O)NC1CCCCC1C (stereo not given)	2
O=C(CN1C(=O)c2cccc3cccc1c23)NCc1ccc2c(c1)OCO2	11
COc1ccccc1NC(=O)COc1ccc(/C=N/n2cnnc2)cc1OC	18
COc1cc(OC)nc(NC(=O)C(C)C)n1	-13
COc1ccc2c(c1)[nH]c1c(N3CCN(Cc4ccc5c(c4)OCO5)CC3)ncnc12	72*
CCCCCn1c(CN2CCN(Cc3ccccc3)CC2)nc2c1c(=O)n(C)c(=O)n2C	12
COc1cc2c(cc1OC)CN(C(=O)CSc1nc(N)c(C#N)cc1C#N)CC2	-5
Cc1ccc(-n2nnnc2SCC(=O)N2CCN(C(=O)c3ccco3)CC2)c(C)c1	1
SMILES	RORA inh
NC(=O)c1ccc(NC(=O)CCCc2nc(-c3ccccc3Cl)no2)cc1	0
O=C(CN1C(=O)C2C3C=CC(C3)C2C1=O)Nc1ccc2c(c1)OCCO2 (stereo not given)	-32
O=C(c1ccccc1)C(CCC(CN1CCOCC1)C(=O)c1ccccc1)CN1CCOCC1 (stereo not given)	56*
c1ccc(CCc2nc(-c3ccccn3)no2)cc1	-54
Cc1ccnc(NC(=O)Nc2ccc(F)cc2)c1	-21
Cc1ccc(-n2ncc3c(N4CCC(C(N)=O)CC4)ncnc32)c(C)c1	15
COc1cccc(Nc2nc(-c3sc(N)nc3C)cs2)c1	-27
COCCn1c(SCC(=O)N2CCC(C)CC2)nc2ccccc2c1=O	8
CCCc1ccc(-c2ccc(F)c(N)c2)nc1	69*
CC(OC(=O)CCCN1C(=O)c2ccccc2C1=O)C(=O)Nc1ncc(Cl)cc1Cl (stereo not given)	14
CC1(O)N(Cc2ccccc2)C(=O)OC12CCCCC2 (stereo not given)	-5
O=C(CSc1nnc(-c2cccnc2)n1CCc1ccccc1)N1CCCCC1	7
Cc1cc(C(=O)CSc2nnc(-c3ccccc3)n2-c2ccccc2)c(C)n1-c1ncn[nH]1	-11
Cn1cc(Cl)c(-c2nc3ccccc3[nH]2)n1	-56
CC(C)(C)Nc1nc(C(N)=O)nc(N2CCOCC2)n1	19
COc1ccc(N(CC(=O)NCc2cccs2)S(=O)(=O)c2c(C)nn(C)c2C)cc1	-3
O=C(Nc1ccc(CCC(=O)N2CCCC2)cc1)c1ncn[nH]1	21
O=C(Nc1ccccc1)Nc1cccc2cccnc12	-86
CC(=O)N1CCc2cc(S(=O)(=O)NCCC3=CCCCC3)ccc21	57*
Cc1cc(NC(=O)Cn2nc(C(F)(F)F)c3c2CCC3)n(-c2ccccc2)n1	27
COc1ccc(C)cc1-n1nnnc1SCc1nc2ccccc2s1	-50
c1ccc(-c2noc(-c3cccc4ccccc34)n2)cc1	-61
CCOc1ccc(-c2nc(CSCC(=O)NCc3ccco3)c(C)o2)cc1	94*
COc1cc(CC(=O)Nc2ccc(S(=O)(=O)Nc3ncccn3)cc2)cc(OC)c1OC	1
COc1ccc(-c2nc(CSCC(=O)N3CCc4ccccc43)c(C)o2)cc1OC	7
SMILES	RORA inh
COc1ccc(-c2nc(CS(=O)CC(=O)NCc3ccco3)c(C)o2)cc1 (stereo not given)	-13
Cc1ccc(NCc2nnc(SCC(=O)N3CCCc4ccccc43)o2)c(C)c1	7
CCC(C)NC(=O)c1cc(-c2ccc(OC)cc2)on1 (stereo not given)	-60
O=C(Nc1nc2ccccc2[nH]1)c1ccccc1F	86*
COc1ccc(C(=O)Nc2cc(C)on2)cc1	-77
O=C(Nc1ccc2c(c1)OCO2)c1cccc(F)c1	-52
Cc1ccc2[nH]c3c(N4CCCCCC4)ncnc3c2c1	78*
O=C(CN1CCC(n2nnc3ccccc32)CC1)NCc1cccs1	8
Cc1cc(C)c2c(CN3CCN(C/C=C/c4ccccc4)CC3)cc(=O)oc2c1	-15
O=C(CN1CCN(C2CCCCC2)CC1)Nc1ccccc1-c1ccccc1	-7
COc1cc2ccccc2cc1C(=O)Nc1cccnc1	-77
Cc1nnsc1C(=O)Nc1ccccc1Cl	13
Cc1nnc(Sc2nc(Sc3nnc(C)s3)nc(N3CCN(C)CC3)n2)s1	93*
COC(=O)c1ccc(N2C(=O)CC(SCCN)C2=O)cc1 (stereo not given)	-51
COc1cccc(-c2cc(C(F)(F)F)nc(NCc3ccco3)n2)c1	18
CN=c1scc(C)n1/N=C/c1ccc(O)cc1O	63*
CC(C)(C)NC(=O)C1N(c2cccnc2)C(=O)C2C(C(=O)Nc3ccccc3F)C3(C)C=CC21O3 (stereo not given)	7
COc1cc(OC)c(NC2c3ccccc3C(=O)N2c2cc(C)ccn2)cc1Cl (stereo not given)	-84
c1ccc(CCCc2nc(-c3ccccn3)no2)cc1	-50
COc1ccc(-c2cc3nc4n(c(=O)c3s2)CCOC4)cc1	60*
COc1ccc(CCC(=O)NCc2cnn(C)c2)cc1	10
CCCOc1ccc(N2C(=O)CC(N(O)c3ccccc3)C2=O)cc1 (stereo not given)	34
CCCCC(=O)Nc1ccc(NC(=O)c2cc(OC)c(OC)c(OC)c2)cn1	14
Cc1oc2cc(O)cc(O)c2c(=O)c1-c1ccc2c(c1)OCCCO2	-58
Nc1c(C(=O)NCCN2CCOCC2)c2nc3ccccc3nc2n1-c1ccc2c(c1)OCO2	-55
SMILES	RORA inh
Cc1ccc(-c2nc(-c3ccccc3)no2)c(Cl)c1	57*
Clc1ccc(OCCN2CCN(c3ncnc4sccc34)CC2)cc1	81*
COCCNS(=O)(=O)c1ccc2c(c1)C(=O)c1cc(S(=O)(=O)NCCOC)ccc1-2	24
Cc1cc(C)n2nc(SCC(=O)c3cc(C)n(-c4cc(C)on4)c3C)nc2n1	55*
COc1ccc(-c2[nH]ncc2Oc2ccccc2OC)c(O)c1	7
O=C(CSc1nnnn1Cc1ccccc1)c1ccccc1	16
c1ccc(-n2ncc3c(NCC4CCCO4)ncnc32)cc1 (stereo not given)	-57
CS(=O)(=O)Nc1cccc(C(=O)CC2(O)C(=O)Nc3ccccc32)c1 (stereo not given)	-1
CCOCCCn1c(=S)[nH]c2ncccc2c1=O	-9
COC(=O)CCC/C=C1/SCC(NC(=O)c2ccccc2)C1O (stereo not given)	19
CC1(c2ccncc2)Nc2ccccc2-c2nc3ccccc3n21 (stereo not given)	8
